Only some compounds are listed: those with a hit (about 2.2% of all), similar ones and a draw of the others.
LMPTP block = blocks human LMPTP phosphatase; inhibition, % at 20 µM; 360,000 tested, 0.22% active; recombinant LMPTP-A, OMFP fluorogenic substrate, fluorescence intensity;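 active = compounds that cut the enzyme signal by at least half of the control window in the single-dose screen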;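 also: plate controls were DMSO wells with enzyme plus substrate for no effect and substrate without enzyme for full effect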
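Test system: LMPTP-A phosphatase enzyme. Amount: LMPTP-A at 0.625 nM final in the reaction. Reagent: OMFP substrate, 400 µM final. Times: 50 min at room temperature. Signal: endpoint fluorescence intensity from OMFP dephosphorylation. Read-out basis: % inhibition. Benchmarks: no-enzyme and uninhibited controls.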
DNMT1 block = DNMT1 (human) enzyme inhibition; P26358; DNMT1 molecular beacon, Hinp1I cleavage, fluorescence; inhibition (reported as % activation of signal), % at 10 µM; 360,000 tested, 0.83% active; AID 588458; in the data active = inhibition above about 50%
STEP inh = STEP (human) phosphatase inhibition. P54829. recombinant STEP, OMFP fluorogenic substrate, fluorescence. inhibition, % at 20 µM. 360,000 tested, 0.25% active. AID 588621;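 active = inhibition at 20 µM, scaled per plate between control wells, above about 37%, limit read from the data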;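 also: 0% = DMSO with enzyme and substrate and 100% = substrate only without enzyme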
Target sequence (P54829 whole entry, looked up): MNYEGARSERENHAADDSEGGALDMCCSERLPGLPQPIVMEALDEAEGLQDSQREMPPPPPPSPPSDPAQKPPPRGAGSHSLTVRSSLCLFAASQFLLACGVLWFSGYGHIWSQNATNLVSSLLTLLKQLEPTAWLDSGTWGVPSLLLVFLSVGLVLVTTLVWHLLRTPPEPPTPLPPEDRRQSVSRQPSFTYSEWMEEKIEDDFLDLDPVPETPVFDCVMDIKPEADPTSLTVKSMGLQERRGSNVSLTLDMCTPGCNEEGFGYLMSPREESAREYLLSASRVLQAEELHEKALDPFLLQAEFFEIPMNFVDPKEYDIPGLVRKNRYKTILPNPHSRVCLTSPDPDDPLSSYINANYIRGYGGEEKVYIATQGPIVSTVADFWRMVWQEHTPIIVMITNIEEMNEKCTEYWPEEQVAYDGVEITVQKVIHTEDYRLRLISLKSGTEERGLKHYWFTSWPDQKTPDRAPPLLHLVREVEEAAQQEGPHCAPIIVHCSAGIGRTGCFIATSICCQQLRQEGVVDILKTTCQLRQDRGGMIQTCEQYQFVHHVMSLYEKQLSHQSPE
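Assay system: isolated STEP enzyme / Timing: 20 min at room temperature, dark / Doses: 20 µM, 1% DMSO / Technique: fluorescence intensity, excitation 480 nm, emission 540 nm / Reagent: fluorogenic phosphatase substrate OMFP at 25 µM final / Measure: percent inhibition scaled to no-enzyme and uninhibited-enzyme controls, plate-pattern corrected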
SUMO1-SIM PPI = modulators of human SUMO1-mediated protein-protein interactions; P63165; SUMO1 binding to a labelled peptide, TR-FRET, 1 h; inhibition, % at 20 µM; 360,000 tested, 0.33% active; in the data active = inhibition above about 37%
GRK2 aptamer HTS = blocks RNA aptamer binding to human GRK2. P25098. bead flow cytometry, FAM-aptamer displacement from GRK2. inhibition of aptamer binding, % at 10 µM. 330,000 tested, 0.59% active;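 active = inhibition of aptamer binding above 40%, roughly 3 SD of noise, on plates passing a quality check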;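 also: median bead fluorescence of bound FAM aptamer so fluorescent compounds give negative values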
Scp-1 inhibitor = Scp-1 (human) phosphatase inhibition | Q9GZU7 | Recombinant Scp1, phosphopeptide, malachite green phosphate absorbance | inhibition, % at 20 µM | 340,000 tested, 0.88% active;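 active = inhibition above about 50% at 20 µM, limit read from the data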;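 also: plate controls were DMSO wells with enzyme for no effect and wells lacking enzyme for full effect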
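Material – SCP-1 phosphatase catalytic domain, residues 76-261 · Buffer or medium – Acidic Tris acetate buffer with magnesium and detergent · Also added – Phospho 17-mer peptide substrate · Compound – single 20 µM dose, 1% DMSO · Times – 45 min room-temperature reaction, 5 min colour, 30 min stabiliser · Technique – Phosphate-binding colour reagent, absorbance read at 630 nm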
DNMT1 inh conf = confirmation of human DNMT1 inhibitors; shares compounds with DNMT1 block; DNMT1 molecular beacon HinP1I cleavage, fluorescence; inhibition, % at 10 µM; 2,300 tested, 8% active; AID 602385;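 active = average inhibition of at least 30% in the single-concentration confirmation test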
DNMT1 interf = beacon fluorescence artifact counter-screen | shares compounds with DNMT1 block | DNMT1 molecular beacon spectral interference counterscreen, fluorescence 485/520 | 2,300 tested, 1% active | activation (fluorescence interference), % at 10 µM;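 active = activation of at least 30% at 10 µM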;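 also: DNMT1 catalytic domain with a HinP1I cleavage step and a FAM/dabcyl DNA beacon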
Numbers without * were called inactive; . = not tested or not shown.

SMILES	LMPTP block	DNMT1 block	STEP inh	SUMO1-SIM PPI	GRK2 aptamer HTS	Scp-1 inhibitor	DNMT1 inh conf	DNMT1 interf
CCNC(=O)C1(C)CCCN(C(=O)c2ccc(F)c(C)c2)C1 (stereo not drawn)	0	-5	0	-2	.	.	.	.
Cc1cc2cc(C)c3nnc(SCC(=O)Nc4ccc(S(=O)(=O)N5CCCCC5)cc4)n3c2cc1C	0	56*	-2	2	3	-1	2	0
COc1cc([N+](=O)[O-])ccc1-c1ccc(/C=C2\C(=O)ON=C2c2ccccc2)o1	3	80*	4	64*	.	3	18	-6
CC(C)c1cc(Cn2c3ccccc3c(=O)n2C(C)Cn2cc(C3=CCCCC3)nn2)on1 (stereo not drawn)	-1	.	.	1	.	.	.	.
COc1ccc(CCN2C(=O)CSCC2(C)C(=O)Nc2ccc3c(c2)OCCO3)cc1OC (stereo not drawn)	0	.	.	1	.	.	.	.
O=C(Nc1cc(Cl)ccc1N1CCOCC1)c1ccncc1	-1	80*	-1	2	4	6	8	9
CC(C)(C)CN1CCNC[C@H]1Cc1ccc(O)cc1	0	76*	2	11	1	0	3	4
Cc1cccc(OCc2ccccc2)n1	-4	-1	-2	-1	.	-2	.	.
COc1ccc(-c2cc3nc4ccccc4n3c(N)c2C#N)cc1	58*	52*	62*	87*	0	17	8	7
O=C(Cn1c2ccccc2c(=O)c2cc([N+](=O)[O-])ccc21)Nc1ccccc1Cl	18	56*	8	-12	1	36	4	-5
CCCc1nc(-c2cc3ccc(C)cc3[nH]c2=O)no1	-1	4	-2	-9	0	-5	.	.
CC(C)n1c(CNC(=O)c2ccccc2F)nnc1SCC(=O)NC1CCCCC1	3	43	0	9	.	22	.	.
O=C(Cn1ncc2c1-c1ccccc1OC2)N1CCc2ccccc21	1	-2	-1	1	0	-5	.	.
CCOc1ccc(N2CC(O)=C(c3nc4ccccc4c(=O)[nH]3)C2=N)cc1	0	25	6	29	0	-2	.	.
CCn1c(SCC(=O)Nc2cc(F)ccc2C)nnc1-c1ccccc1O	0	56*	24	-1	0	-11	1	1
COc1ccc([C@H]2N[C@]3(CCCN(CC4CCCCC4)C3=O)[C@H]3C(=O)N(Cc4ccccc4)C(=O)[C@@H]23)cc1	-1	-5	-2	1	.	.	.	.
O=C(/C=C/[C@H]1O[C@@H](n2ccc(=O)[nH]c2=O)[C@H](O)[C@@H]1O)NCCCc1ccccc1	-3	80*	-4	2	.	.	1	3
O=C(N/N=C/c1ccco1)c1cc2ccccc2o1	-1	1	0	-25	4	-5	.	.
COC(=O)c1sc(NC(=O)c2ccncc2)nc1C	-3	2	-2	-1	0	-10	.	.
C=CCc1cccc2cc(C(=O)Nc3ccc(CC(=O)O)cc3)c(=O)oc12	1	81*	8	-4	0	29	5	6
COCCNC(=O)c1ccc(-c2cn[nH]c2)c2ccoc12	-3	68*	-3	5	.	.	0	1
CCCc1nc2cc(C)c(Br)c(C)n2c1Cc1ccccc1OC	3	.	.	1	.	.	.	.
Cc1ccc(NC(=O)c2nc[nH]c2C(=O)NCCCCNC(=O)c2[nH]cnc2C(=O)Nc2ccc(C)cc2)cc1	2	89*	-4	3	4	-9	2	-4
O=C1NC(=S)S/C1=C\c1coc2ccc(O)cc2c1=O	3	81*	68*	6	5	4	0	1
CCCCC[C@@H](C)N1C[C@H](COCc2ccccc2)Oc2cc(N3CC[C@H](N(C)C)C3)ccc2S1(=O)=O	0	.	.	-54	.	.	.	.
CCC(CC)c1nnc(NC(=O)COc2ccc3c(C)cc(=O)oc3c2)s1	2	7	-10	-2	2	18	.	.

Assay outcomes from PubChem BioAssay.
